Results as given in ChEMBL document CHEMBL4627281, “A small molecule inhibitor of PCSK9 that antagonizes LDL receptor binding via interaction with a cryptic PCSK9 binding groove” (Bioorg Med Chem, 2020).
Calls of active or inactive are those of the source. The rule behind the calls is not given here.

What was measured:
[1] = molecular target: Proprotein convertase subtilisin/kexin type 9 (Homo sapiens) (UniProt Q8NBP7); experiment: Binding affinity to biotinylated recombinant human PCSK9 at 0.8 to 1.6 uM incubated for 2 mins followed by further incubation for 10 mins by biolayer interferometry
Sequence of Proprotein convertase subtilisin/kexin type 9 (Homo sapiens) (Q8NBP7 31-152 limits assumed): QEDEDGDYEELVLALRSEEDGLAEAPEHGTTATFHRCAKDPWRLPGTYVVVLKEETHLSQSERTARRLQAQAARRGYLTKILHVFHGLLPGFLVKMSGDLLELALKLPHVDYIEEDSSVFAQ
Sequence of Proprotein convertase subtilisin/kexin type 9 (Homo sapiens) (Q8NBP7 153-692 limits assumed): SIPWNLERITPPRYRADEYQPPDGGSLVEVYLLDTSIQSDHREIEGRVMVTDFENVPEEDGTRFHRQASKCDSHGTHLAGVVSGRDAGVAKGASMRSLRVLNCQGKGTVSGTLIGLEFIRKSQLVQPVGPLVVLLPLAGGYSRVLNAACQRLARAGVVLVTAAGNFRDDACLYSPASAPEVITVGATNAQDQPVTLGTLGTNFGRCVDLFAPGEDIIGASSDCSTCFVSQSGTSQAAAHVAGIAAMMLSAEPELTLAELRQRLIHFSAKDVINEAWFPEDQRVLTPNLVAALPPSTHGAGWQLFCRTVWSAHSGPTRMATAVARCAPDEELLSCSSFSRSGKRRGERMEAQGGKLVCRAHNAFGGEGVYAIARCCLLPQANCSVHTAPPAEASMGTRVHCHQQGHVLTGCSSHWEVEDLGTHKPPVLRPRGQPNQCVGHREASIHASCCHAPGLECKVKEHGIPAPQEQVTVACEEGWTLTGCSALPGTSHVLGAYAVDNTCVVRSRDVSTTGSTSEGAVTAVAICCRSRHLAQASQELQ
Summary of the method: (§1)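 Biolayer interferometry: biotinylated PCSK9 (27 µg/mL) loaded onto a Super Streptavidin biosensor and blocked with biocytin. Compound (0.2–25.6 µM) associated for 2 min, then dissociated for 10 min. Background signal subtracted to remove non-specific binding.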

[2] = molecular target: Mast/stem cell growth factor receptor Kit (Homo sapiens, UniProt P10721); experiment: Inhibition of recombinant human N-terminal GST-tagged c-Kit (544 to end residues) expressed in baculovirus infected Sf21 insect cells using FAM-labelled P22 peptide as substrate preincubated for 10 mins followed by substrate addition and measured after 1 hr in presence of ATP by fluorescence assay
Sequence of Mast/stem cell growth factor receptor Kit (P10721 whole entry): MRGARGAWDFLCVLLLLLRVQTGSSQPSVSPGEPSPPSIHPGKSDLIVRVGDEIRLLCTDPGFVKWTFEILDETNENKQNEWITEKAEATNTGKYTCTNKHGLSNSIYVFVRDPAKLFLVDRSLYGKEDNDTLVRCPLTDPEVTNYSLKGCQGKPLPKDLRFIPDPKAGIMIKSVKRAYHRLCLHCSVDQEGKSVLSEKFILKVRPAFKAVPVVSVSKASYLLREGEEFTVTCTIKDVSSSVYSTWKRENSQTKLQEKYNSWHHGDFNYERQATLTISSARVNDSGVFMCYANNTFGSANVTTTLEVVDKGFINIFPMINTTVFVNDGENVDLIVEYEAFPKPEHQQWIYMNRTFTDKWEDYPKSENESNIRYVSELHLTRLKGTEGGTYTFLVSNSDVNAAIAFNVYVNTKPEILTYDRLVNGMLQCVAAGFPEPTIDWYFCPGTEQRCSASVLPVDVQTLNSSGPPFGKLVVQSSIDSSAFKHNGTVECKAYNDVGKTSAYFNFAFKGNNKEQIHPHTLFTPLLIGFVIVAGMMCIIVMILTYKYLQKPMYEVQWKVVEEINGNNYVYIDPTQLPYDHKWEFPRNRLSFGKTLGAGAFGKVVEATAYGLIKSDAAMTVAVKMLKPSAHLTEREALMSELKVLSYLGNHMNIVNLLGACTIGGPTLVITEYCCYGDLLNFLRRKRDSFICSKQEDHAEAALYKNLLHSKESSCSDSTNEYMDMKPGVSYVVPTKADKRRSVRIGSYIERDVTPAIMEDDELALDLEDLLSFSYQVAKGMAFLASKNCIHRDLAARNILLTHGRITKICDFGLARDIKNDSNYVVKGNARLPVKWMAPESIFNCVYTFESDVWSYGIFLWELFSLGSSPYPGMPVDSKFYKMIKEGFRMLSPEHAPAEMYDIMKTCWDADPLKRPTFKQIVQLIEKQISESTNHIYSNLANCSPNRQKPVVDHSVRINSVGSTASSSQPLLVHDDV

[3] = molecular target: Proprotein convertase subtilisin/kexin type 9 (Homo sapiens) (UniProt Q8NBP7); experiment: Binding affinity to biotinylated recombinant human PCSK9 at 0.2 to 0.4 uM incubated for 2 mins followed by further incubation for 10 mins by biolayer interferometry; summary of the method: as §1
[4] = tested on: PCSK9/LDLR (Homo sapiens), Q8NBP7+P01130 [D374Y]; experiment: Inhibition of PCSK9 D374Y mutant (unknown origin) and LDLR protein-protein interaction expressed in human PBMCs assessed as increase in LDLR expression on lymphocyte surface at 1 to 10 uM measured after 4 hrs by flow cytometry analysis
Summary of the method: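 PBMCs from healthy donors, frozen and then thawed, plated at 2 × 10^5 per well in RPMI with 10 mM HEPES, 1 mM pyruvate and 0.5% FCS for 2 h at 37 °C. Treated 4 h with or without 600 ng/mL PCSK9-D374Y plus compound. Cells stained 20 min at room temperature with APC-conjugated anti-LDLR; at least 5 × 10^3 gated lymphocytes read by flow cytometry. Values as % of PCSK9-free vehicle; triplicates, t test.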

[5] = AUClast in CD1 mouse at 0.4 mg/kg, iv administered as cassette dose measured upto 24 hrs by LC-MS/MS analysis; type: ADME, organism-based; parameters: time < 24 hr, dose 0.4 mg/kg, route intravenous; details: in vivo
Summary of the method: (§2)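 Male CD1 mice (second cassette 28–29 g, 7–8 weeks) given one IV 5-in-1 cassette at 0.4 mg/kg per compound in 5% DMAC/5% Solutol HS15/90% saline. Blood (~20 µL) into K2EDTA from the facial vein at 0.083–24 h, terminal bleed by cardiac puncture under isoflurane. Blood diluted with deionised water, stored at −80 °C, analysed by positive-ESI mass spectrometry.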

[6] = AUCinfinity in CD1 mouse at 0.4 mg/kg, iv administered as cassette dose measured upto 24 hrs by LC-MS/MS analysis; type: ADME, organism-based; parameters: dose 0.4 mg/kg, route intravenous, time infinity; details: in vivo; summary of the method: as §2
[7] = Cmax in C57BL/6 mouse at 20 mg/kg, sc administered as single dose measured upto 24 hrs by LC-MS/MS analysis; type: ADME, organism-based; parameters: dose 20 mg/kg, route subcutaneous; details: in vivo
Summary of the method: (§3)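 Male C57BL/6 mice, single dose: IV 5 mg/kg in 85% saline/10% Solutol HS15/5% DMSO; SC 20 mg/kg in same vehicle; PO 20 mg/kg in 1% methylcellulose in water. About 110 µL blood taken into K2EDTA by retro-orbital puncture (terminal bleed by cardiac puncture under isoflurane) at 0.033–24 h. Plasma spun at 2000 g, 5 min, 4 °C, stored near −70 °C; n = 3 per route.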

[8] = Cmax in C57BL/6 mouse at 20 mg/kg, po administered as single dose measured upto 24 hrs by LC-MS/MS analysis; type: ADME, organism-based; parameters: dose 20 mg/kg, route oral; details: in vivo; summary of the method: as §3
[9] = Volume of distribution at steady state in C57BL/6 mouse at 5 mg/kg, iv administered as single dose measured upto 24 hrs by LC-MS/MS analysis; type: ADME, organism-based; details: in vivo, read-out: Vdss; summary of the method: as §3
[10] = Terminal half life in C57BL/6 mouse at 20 mg/kg, sc administered as single dose measured upto 24 hrs by LC-MS/MS analysis; type: ADME, organism-based; details: in vivo, read-out: beta t1/2 (converted); summary of the method: as §3
[11] = Terminal half life in C57BL/6 mouse at 5 mg/kg, iv administered as single dose measured upto 24 hrs by LC-MS/MS analysis; type: ADME, organism-based; details: in vivo, read-out: beta t1/2 (converted); summary of the method: as §3
[12] = AUClast in C57BL/6 mouse at 20 mg/kg, sc administered as single dose measured upto 24 hrs by LC-MS/MS analysis; type: ADME, organism-based; parameters: dose 20 mg/kg, time < 24 hr, route subcutaneous; details: in vivo; summary of the method: as §3
[13] = AUClast in C57BL/6 mouse at 5 mg/kg, iv administered as single dose measured upto 24 hrs by LC-MS/MS analysis; type: ADME, organism-based; parameters: dose 5 mg/kg, time < 24 hr, route intravenous; details: in vivo; summary of the method: as §3
[14] = AUCinfinity in C57BL/6 mouse at 20 mg/kg, sc administered as single dose measured upto 24 hrs by LC-MS/MS analysis; type: ADME, organism-based; parameters: dose 20 mg/kg, time infinity, route subcutaneous; details: in vivo; summary of the method: as §3
[15] = AUCinfinity in C57BL/6 mouse at 5 mg/kg, iv administered as single dose measured upto 24 hrs by LC-MS/MS analysis; type: ADME, organism-based; parameters: dose 5 mg/kg, route intravenous, time infinity; details: in vivo; summary of the method: as §3
[16] = Bioavailability in C57BL/6 mouse at 20 mg/kg, sc administered as single dose measured upto 24 hrs by LC-MS/MS analysis; type: ADME, organism-based; details: in vivo; summary of the method: as §3
[17] = Oral bioavailability in C57BL/6 mouse at 20 mg/kg administered as single dose measured upto 24 hrs by LC-MS/MS analysis; type: ADME, organism-based; details: in vivo; summary of the method: as §3
Mus musculus [18] = experiment: Effect on total triglyceride level in C57BL/6 mouse at 3.28 to 16.4 mg/kg/day, sc administered daily for 14 days and measured on day 15 by colorimetric method; type: ADME, organism-based; details: in vivo, 336 h
Summary of the method: (§4)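 Female C57BL/6 wild-type or PCSK9−/− mice (8–16 weeks), acclimatised 7 days, 5 per group, dosed SC daily for 14 days at 3.28 or 16.4 mg/kg/day in 5% DMSO/95% saline, or vehicle alone. Blood taken into EDTA on days 0, 5, 10 and 15; plasma from 2500 g spin, stored at −20 °C. Total cholesterol and triglycerides read by colorimetric kits, PCSK9 by mouse ELISA; unpaired two-tailed t test against vehicle.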

Mus musculus [19] = experiment: Up regulation of PCSK9 expression in C57BL/6 mouse at 16.4 mg/kg/day, sc administered daily for 10 days measured post last dose by ELISA; type: functional, organism-based; details: in the assay text read “for 14 days” for “for 10 days”; summary of the method: as §4
[20] = tested on: PCSK9/LDLR (Homo sapiens), Q8NBP7+P01130 [D374Y]; experiment: Inhibition of PCSK9 D374Y mutant (unknown origin) and LDLR protein-protein interaction in human HepG2 cells assessed as increase in Bodipy FL-labelled LDL uptake preincubated for 16 hrs followed by Bodipy FL-labelled LDL addition and measured after 4 hrs by fluorescence assay; type: cell-based
Summary of the method: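 HepG2 cells seeded at 2 × 10^5 cells/mL and attached overnight, then incubated 16 h with PCSK9-D374Y (2 μg/mL) plus compound (0.1 or 1 µM). Medium replaced with 10 μg/mL Bodipy FL LDL for 4 h. Cells washed with warm PBS; fluorescence read at ex 485/em 530 nm. Mean ± S.D.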

[21] = Plasma concentration in C57BL/6 mouse at 20 mg/kg, sc administered as single dose measured after 24 hrs by LC-MS/MS analysis; type: ADME, organism-based; summary of the method: as §3
[22] = Time at which plasma concentration exceeds in vitro IC50 for inhibition of recombinant human His-tagged PCSK9 interaction with recombinant LDLR AB domain (unknown origin) in C57BL/6 mouse at 20 mg/kg, sc administered as single dose; type: organism-based; details: in vivo
[23] = Toxicity in C57BL/6 mouse assessed as change in behavior at 3.28 to 16.4 mg/kg/day, sc administered daily for 14 days; type: organism-based; details: in vivo, 336 h

Activity [1]: Active
IC50 [2]: > 10 µM
Activity [3]: inactive
inhibition [4]: Active
AUC(0-t) at 24 h [5]: 722 ng·h/mL
AUC(0-inf) [6]: 1470 ng·h/mL
Cmax [7]: 2210 ng/mL
Cmax [8]: 52.6 ng/mL
Vd [9]: 3.87 L/kg
half-life [10]: 5.47 h
half-life [11]: 9.86 h
AUC(0-t) at 24 h [12]: 16100 ng·h/mL
AUC(0-t) at 24 h [13]: 4380 ng·h/mL
AUC(0-inf) [14]: 16800 ng·h/mL
AUC(0-inf) [15]: 4600 ng·h/mL
bioavailability [16]: 91.3%
bioavailability [17]: 0.527%
inhibition [20]: Dose-dependent effect
concentration at 24 h [21]: 93 nM
T>IC50 [22]: >= 16 hr
Compound: Cc1cn(-c2cc(CN3CCC[C@H](N)C3)cc(NC(=O)c3ccc(C)c(Oc4ccccc4)c3)c2)cn1
Activity (Mus musculus [18]): Non-Toxic
Activity (Mus musculus [19]): Active
Activity [23]: Non-Toxic
